Screening data: PubChem BioAssay, Johns Hopkins Ion Channel Center
In the library only some 3.5% were active in any assay of this set; here they are far more common.
MrgX1 agonist = agonists of human MrgX1 receptor, primary screen, HEK293 cells, Fluo-4 calcium flux | Mas-related G-protein coupled receptor member X1 (Homo sapiens), Q96LB2 | Fluo-4 calcium fluorescence, agonist mode; hits give high values | B-score at 10 µM | 310,000 compounds, 0.44% hits;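 active = calcium response B-score plate-corrected fluorescence ratio at least 3 library SD, with starting fluorescence B-score inside 5 SD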
Target sequence (Q96LB2 whole entry, looked up): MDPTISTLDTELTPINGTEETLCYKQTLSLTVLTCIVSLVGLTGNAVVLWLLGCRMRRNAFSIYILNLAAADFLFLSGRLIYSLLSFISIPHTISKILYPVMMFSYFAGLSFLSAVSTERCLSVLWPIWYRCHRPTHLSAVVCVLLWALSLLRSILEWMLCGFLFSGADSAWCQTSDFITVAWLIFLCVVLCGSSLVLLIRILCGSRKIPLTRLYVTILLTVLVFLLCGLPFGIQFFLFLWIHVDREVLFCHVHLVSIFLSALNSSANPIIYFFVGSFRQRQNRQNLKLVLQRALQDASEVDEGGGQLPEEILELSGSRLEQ
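System: HEK293 cells stably expressing human MrgX1 receptor; Dosing: test compound in the initial addition of three; Schedule: overnight plating, then 30 min 37 °C plus 30 min room-temperature dye loading; Detection: kinetic calcium dye fluorescence, Fluo-4 NW; Controls: per-plate positive and negative controls for Z′ factor.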
MrgX1 allo act = positive allosteric modulators of MrgX1, primary screen, HEK293 cells, Fluo-4 calcium flux | Mas-related G-protein coupled receptor member X1 (Homo sapiens), Q96LB2 | FDSS; hits give high values | B-score at 10 µM | 310,000 compounds, 0.63% hits | AID 588675, 2011;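 active = plate-corrected calcium response at least 3 library SD above typical, normal starting fluorescence, not activating the receptor alone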;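 also: compound read alongside a low EC10 to EC30 dose of BAM8-22 agonist; peak minus trough fluorescence over baseline measured at the second addition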
RGS4 pot = RGS4 potentiators or activators, primary screen, cell-based, HEK293 M3R inducible RGS4, calcium flux. carbachol calcium flux Fluo4; hits give low values. B-score at 10 µM. 310,000 compounds, 0.92% hits;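 active = B-score of the integrated calcium signal more than 4 SD below the library mean, with starting fluorescence not abnormally high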;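 also: negative B-score means reduced calcium response which marks RGS4 activation or potentiation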
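Detection: kinetic calcium fluorescence imaging with Fluo4-AM dye, 2 µM / Material: HEK293 cells with stable M3R and inducible RGS4 / Schedule: recording 10 s baseline at 1 Hz, 100 s post-agonist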
MrgX1 antagonist = antagonists of human MrgX1 receptor, primary screen, HEK293 cells, Fluo-4 calcium flux | Mas-related G-protein coupled receptor member X1 (Homo sapiens), Q96LB2 | BAM8-22 antagonism; hits give low values | B-score at 10 µM | 310,000 compounds, 1.3% hits | AID 588676, 2011;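 active = calcium-response B-score plate-corrected more than 3 library SD below zero, starting fluorescence within 5 deviations, no agonist response on first addition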;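 also: peak minus trough fluorescence over baseline after final BAM8-22 challenge near maximal dose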
RGS4 block = RGS4 inhibitors, primary screen, cell-based, HEK293 M3R inducible RGS4, calcium flux; Regulator of G-protein signaling 4 (Homo sapiens), P49798; Fluo-4 calcium flux; hits give high values; triggered by carbachol at its EC20; B-score at 10 µM; 310,000 compounds, 0.45% hits;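 active = B-score, a plate-corrected calcium signal, over three deviations above library mean, with baseline fluorescence within five deviations of library mean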;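 also: RGS4 expression induced by doxycycline in cells with stable M3 receptor; B-score is computed from the integrated fluorescence ratio over baseline after carbachol; higher B-score means a larger calcium signal and so more RGS4 inhibition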
Target sequence (P49798 whole entry, looked up): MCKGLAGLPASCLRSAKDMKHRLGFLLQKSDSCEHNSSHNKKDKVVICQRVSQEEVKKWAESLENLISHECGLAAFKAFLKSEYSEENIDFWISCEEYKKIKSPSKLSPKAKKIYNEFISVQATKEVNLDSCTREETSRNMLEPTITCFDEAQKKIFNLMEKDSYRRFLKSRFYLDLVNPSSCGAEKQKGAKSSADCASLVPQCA
MrgX1 ant reconf = MrgX1 receptor antagonists, duplicate retest, confirmation, HEK293 cells, Fluo-4 calcium flux; shares compounds with MrgX1 antagonist; BAM8-22 calcium flux; hits give low values; remaining BAM8-22 calcium response % of control (hits give low values), % at 10 µM; 2,300 compounds, 19% hits;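 active = remaining agonist calcium response no higher than 100% minus 3 SD of agonist-only control wells, with starting fluorescence near control levels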;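 also: agonist BAM8-22 given at a near maximal EC90 to ECmax level; peak minus minimum fluorescence divided by baseline after agonist addition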
HEK293 Ca flux = nonspecific calcium signal in parental HEK293, confirmation, counter-screen for MrgX1 antagonist project, parental HEK293 cells, Fluo-4 calcium flux; 4,000 compounds, 2% hits; shares compounds with MrgX1 antagonist; fluorescence ratio F(max-min)/F0 at 10 µM; Fluo-4 calcium fluorescence, FDSS;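 active = duplicate-averaged calcium fluorescence ratio at least three times the standard deviation of buffer wells, a nonspecific response in parental cells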
HEK293 Ca counter = calcium response in parental HEK293 cells, primary screen, counter-screen for MrgX1 allosteric activator project, cell-based, Fluo-4 calcium flux, duplicate | shares compounds with MrgX1 antagonist | Fluo-4 fluorescence ratio; hits give high values | fluorescence ratio F(max-min)/F0 at 10 µM | 4,000 compounds, 0.4% hits | AID 624114, 2012;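 active = calcium fluorescence ratio, averaged over duplicates, at least 3 SD of the buffer-well ratio, meaning a nonspecific response in receptor-free cells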;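 also: untransfected parental HEK293 lacking MrgX1 used as counterscreen for MrgX1 allosteric activators; fluorescence change taken during the second addition on a kinetic imager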
HEK293 Ca cntr2 = calcium response in parental HEK293 cells, primary screen, counter-screen for MrgX1 agonist project, cell-based, Fluo-4 calcium flux, duplicate, agonist mode; AID 624115, 2012; Fluo-4 calcium fluorescence (FDSS); hits give high values; fluorescence ratio F(max-min)/F0 at 10 µM; shares compounds with MrgX1 antagonist; 4,000 compounds, 8.7% hits;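 active = calcium fluorescence ratio at least three times the spread of buffer wells, meaning a non-specific response in parental cells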
Starred values were filed as active, the others as inactive; i = inactive; . = no result given.

SMILES	MrgX1 agonist	MrgX1 allo act	RGS4 pot	MrgX1 antagonist	RGS4 block	MrgX1 ant reconf	HEK293 Ca flux	HEK293 Ca counter	HEK293 Ca cntr2
O=C(c1ccco1)N(Cc1ccc([N+](=O)[O-])cc1)c1ccc(Cl)cc1	i	i	i	i	i	.	.	.	.
CCOC(=O)N1CCC(N2CCN(Cc3ccccc3)C(CCO)C2)CC1 (stereo not drawn)	i	i	i	i	i	.	.	.	.
Cc1c(Cl)cccc1NC(=O)CCS(=O)(=O)c1cccc2nonc12	i	i	i	i	i	.	.	.	.
Cc1ccc(C(c2nnnn2C2CCCC2)N2CCN3CCCC3C2)cc1 (stereo not drawn)	i	i	i	-6.4*	i	i	i	i	i
CC1(C)C2CCC(C2)C1(C)NC(=O)CN1CCOCC1 (stereo not drawn)	i	i	.	-10*	.	i	i	i	i
Cc1cc(C(C)(C)C)c(O)c(C(C)(C)C)c1	i	i	i	i	i	.	.	.	.
Cc1cc2cc3c(cc2nc1SCC(=O)N1c2ccccc2CC1C)OCO3 (stereo not drawn)	i	i	i	-5*	i	84%*	i	i	i
Clc1ccc(C(c2ccccc2)N2CCNCC2)cc1 (stereo not drawn)	i	i	i	-6.3*	i	i	i	i	i
COC(=O)c1ccc(OCC(O)CN2CCC(C)CC2)cc1 (stereo not drawn)	i	i	i	i	i	.	.	.	.
CNS(=O)(=O)c1cccc(C(=O)OCC(=O)/C=C2/N(C)c3ccccc3C2(C)C)c1	i	i	i	i	i	.	.	.	.
CC(C)(C)N1CC(C(=O)Nc2ccc(S(N)(=O)=O)cc2)CC1=O (stereo not drawn)	i	i	i	-4.9*	i	i	i	i	i
Cc1sc(NC(=O)c2ccccc2)c(C(c2ccccn2)N2CCN(CCO)CC2)c1C (stereo not drawn)	i	i	i	-4.5*	i	i	i	i	i
O=C(COC(=O)c1cc(Br)ccc1O)NC1CCCCCC1	i	i	i	i	i	.	.	.	.
Cc1cc(C)cc(NC(=O)Nc2ccc3c(c2)N(C)C(=O)CS3)c1	i	i	i	i	i	.	.	.	.
O=C(CSc1nnc2ccccn12)NC(=O)Cc1ccccc1	i	i	i	i	i	.	.	.	.
CCN(c1cccc(C(F)(F)F)c1)S(=O)(=O)c1ccc2c(c1)CCN2C(C)=O	i	i	i	i	i	.	.	.	.
COc1ccccc1NC(=O)CCC(=O)OCc1ccc(Cl)cc1	i	i	i	-4.8*	i	i	i	i	i
CCc1ccccc1N(CC)C(=O)CCc1nc(-c2ccc(C)cc2)no1	i	i	i	i	i	.	.	.	.
CC(=O)Nc1sc(N/N=C/c2ccc(C)cc2)nc1-c1ccc(C)cc1	i	i	i	i	i	.	.	.	.
Cc1cccc(NS(=O)(=O)c2ccc(C(=O)NCC(c3ccccc3)N(C)C)cc2)c1C (stereo not drawn)	i	i	i	-5.2*	i	85%*	i	i	i
Cc1ccccc1CSCCNS(C)(=O)=O	i	i	i	-5.3*	i	i	i	i	i
COc1ccccc1N(CC(=O)Nc1cccc(C(F)(F)F)c1)S(C)(=O)=O	i	i	i	i	i	.	.	.	.
COc1ccc(OC)c(NC(=O)CN(Cc2ccccc2)S(C)(=O)=O)c1	i	i	i	-9.1*	i	i	i	i	i
Cc1ccc(C)c(NC(=O)CS(=O)(=O)c2cn(C)c3ccccc23)c1	i	i	i	-13*	i	i	i	i	i
CCN(CC)CCCNC(=S)N1CCN(c2nc(-c3ccccc3)cs2)CC1	i	i	i	i	i	.	.	.	.
SMILES	MrgX1 agonist	MrgX1 allo act	RGS4 pot	MrgX1 antagonist	RGS4 block	MrgX1 ant reconf	HEK293 Ca flux	HEK293 Ca counter	HEK293 Ca cntr2
Cc1cc(N2CCCC2)c(F)cc1/C=C\[N+](=O)[O-]	.	.	i	.	i	.	.	.	.
CCOC(=O)c1c(C)[nH]c(C(=O)CN2C(=O)NC(CC)(c3ccccc3)C2=O)c1C (stereo not drawn)	i	i	i	i	i	.	.	.	.
CCn1c(SCC(=O)Nc2ccc(C(C)=O)cc2)nc2nc3c(cc2c1=O)CCCC3	i	i	i	-5.8*	i	i	i	i	i
CCNC(=S)Nc1ccc(Cl)c(C(F)(F)F)c1	i	i	i	i	i	.	.	.	.
CCn1c(SCC(=O)N(C(C)C)C(C)C)nnc1-c1cc2ccccc2cc1O	i	i	i	-6.2*	i	i	i	i	i
O=C(OCC(=O)N1CCCc2ccccc21)c1cc(S(=O)(=O)N2CCOCC2)ccc1Cl	i	i	i	-4.5*	i	i	i	i	i
NC(=O)c1c(N)sc(=S)n1-c1ccccc1	i	i	i	i	i	.	.	.	.
COC(=O)c1c(NC(=O)c2ccco2)sc(C)c1C	i	i	i	-7.7*	i	81%*	i	i	i
Cc1cc(-c2ccccc2)nc(SCC(=O)N2CCCC2)n1	i	i	i	-5.4*	i	i	i	i	i
CCOC(=O)c1cnc(-n2nc(C)cc2C)nc1NC1CCCC1	i	i	i	-4.7*	i	i	i	i	i
CCOc1ccc(C(C)=O)cc1CSc1nc2nc(C)cc(C)n2n1	i	i	i	-5.7*	i	69%*	i	i	i
